Measurements as given in ChEMBL document CHEMBL1799947, “Synthesis, transport and antiviral activity of Ala-Ser and Val-Ser prodrugs of cidofovir” (Bioorg Med Chem Lett, 2011).
Active and inactive are the calls of the source. The calls are words filed in the database; no cut-off is given here.

Tests used:
[1] = test system: Plasma; test: Prodrug conversion in CFW Swiss-Webster mouse plasma assessed as cidofovir monoethyl ester formation at 10 mg/kg administered through oral gavage; format: ADME, organism-based; parameters: dose 10 mg/kg, route oral; details: in vivo
[2] = test system: Plasma; test: Drug uptake in fasted Albino Sprague-Dawley rat plasma at 10 mg/kg administered into gastrointestinal tract measured up to 4 hrs; format: ADME, organism-based; parameters: dose 10 mg/kg; details: in vivo, other
How it was run: (§1)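 Rats received 3 mg of drug (about 10 mg/kg) by direct injection into the gastrointestinal tract. Plasma was sampled over a 4 h time course. Read-out was dose-corrected total cidofovir species in plasma.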

[3] = Antiviral activity against Cowpox virus Brighton infected in HFF cells assessed as reduction in plaque formation after 3 days; format: functional, cell-based, Cowpox virus (Brighton Red); details: 72 h
[4] = test system: Human betaherpesvirus 5; test: Antiviral activity against Human cytomegalovirus Towne infected in HFF cells assessed as reduction in plaque formation after 10 days; format: functional, organism-based; details: Human betaherpesvirus 5, Towne, 240 h
How it was run: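 HCMV plaque reduction assay incubated 10 days, with ganciclovir as the positive control.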

[5] = test system: Vaccinia virus; test: Antiviral activity against Vaccinia virus Copenhagen infected in HFF cells assessed as reduction in plaque formation after 3 days; format: functional, organism-based; details: Orthopoxvirus vaccinia, 72 h
[6] = Cytotoxicity against human KB cells after 48 hrs by crystal violet staining technique; format: cell-based
[7] = (§2) Cytotoxicity against HFF cells; format: cell-based; details: human, HFF cells
[8] = test system: Vaccinia virus; test: Antiviral activity against Vaccinia virus Copenhagen infected in HFF cells assessed as reduction in plaque formation up to 100 uM after 3 days; format: functional, organism-based; details: Orthopoxvirus vaccinia
[9] = test system: Plasma; test: Prodrug conversion in fasted Albino Sprague-Dawley rat assessed as increase of cidofovir species level in plasma at 10 mg/kg into gastrointestinal tract relative to cidofovir or cyclic cidofovir; format: ADME, organism-based; parameters: dose 10 mg/kg; details: in vivo, other; how it was run: as §1
[10] = test system: HFF; test: as §2; format: cell-based; details: human, hff

Structure (SMILES) | Drug uptake [2] | IC50 [3] [µM] | IC50 [4] [µM] | IC50 [5] [µM] | CC50 at 48 h [6] [µM] | further results
CCOP(=O)(CO[C@H](CO)Cn1ccc(N)nc1=O)OC[C@H](NC(=O)[C@H](C)N)C(=O)OC (some centres undefined) | Active | – | – | – | – | Activity [1]: Active
CCOP(=O)(CO[C@H](CO)Cn1ccc(N)nc1=O)OC[C@H](NC(=O)[C@@H](N)C(C)C)C(=O)OC (some centres undefined) | Not Active | – | – | – | – | Activity [1]: Active
CC(C)OC(=O)[C@H](COP(=O)(O)CO[C@H](CO)Cn1ccc(N)nc1=O)NC(=O)[C@@H](N)C(C)C | – | > 100 | 0.32 | > 100 | > 100 | –
CC(C)OC(=O)[C@H](COP1(=O)CO[C@@H](Cn2ccc(N)nc2=O)CO1)NC(=O)[C@H](N)C(C)C (some centres undefined) | Active | – | – | – | – | –
COC(=O)[C@H](COP1(=O)CO[C@@H](Cn2ccc(N)nc2=O)CO1)NC(=O)[C@@H](N)C(C)C (some centres undefined) | – | > 30 | 0.3 | 100 | > 100 | CC50 [7]: > 100 µM
CCOP(=O)(O)CO[C@H](CO)Cn1ccc(N)nc1=O | – | – | – | – | – | Activity [8]: inactive
CC(C)OC(=O)[C@H](COP(=O)(O)CO[C@H](CO)Cn1ccc(N)nc1=O)NC(=O)[C@H](N)C(C)C (mixture of isomers) | Active | > 100 | 1.3 | > 100 | > 100 | fold change (FC) [9]: 15
Nc1ccn(C[C@@H](CO)OCP(=O)(O)O)c(=O)n1.O.O [CIDOFOVIR] | Active | 30 | 0.11 | 20 | > 100 | CC50 [7]: > 100 µM
Nc1ccn(C[C@H]2COP(=O)(O)CO2)c(=O)n1 [CYCLIC CIDOFOVIR] | Active | 30 | 0.25 | 40 | > 100 | CC50 [10]: 100 µM
Nc1ncnc2c1ncn2[C@@H]1O[C@H](CO)[C@@H](O)[C@@H]1O [VIDARABINE] | – | – | – | 2 | – | –
